Compound activity as filed in PubChem.
In the library only some 1% were active in any assay of this set; here they are far more common.
CAL PDZ FP-1 = human CAL PDZ-peptide interaction inhibition. Q9HD26. purified CAL PDZ, TMR-peptide fluorescence polarization, 1 h. inhibition, % at 20 µM. 330,000 tested, 0.02% active. AID 504414;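 active = highest replicate inhibition of at least 40%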;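 also: plate controls were DMSO neutral control wells for no effect and unlabeled competitor peptide control wells for full effect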
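System: purified tagged CAL PDZ domain construct (CerCALP). Schedule: 1 h incubation at room temperature before polarization reading. Medium: 25 mM sodium phosphate pH 7.4, 150 mM NaCl, TCEP, IgG, Thesit. Read-out: percent inhibition from loss of millipolarization. Measured by: FP readout, S and P plane fluorescence. Probe or stimulus: fluorescent TMR peptide probe.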
RAD54 inh = inhibitors of human RAD54 branch migration. Q92698. RAD54 Holliday junction branch migration, FAM/BHQ fluorescence. inhibition, % at 10.4 µM. 360,000 tested, 0.14% active;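 active = mean normalized replicate activity at least 40 and at least half of replicates scoring 40 or more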;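 also: 0% = median of neutral control wells and 100% = median of positive control wells; inhibitors cause a drop in the FAM fluorescence signal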
RAD52 inh = blocks human RAD52 DNA annealing | P43351 | recombinant RAD52 DNA annealing, FRET fluorescence | inhibition, % at 18.7 µM | 360,000 tested, 0.46% active | AID 651710;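 active = every replicate showing at least 50% inhibition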
ERp5 inh = blocks human ERp5 reductase activity on insulin; Q15084; ERp5 insulin aggregation, absorbance 650 nm, 90 min; inhibition, % at 9.99 µM; 350,000 tested, 0.05% active; AID 651711;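 active = mean replicate inhibition above about 25%, with every replicate also reaching it, limit read from the data, passing the limit was not always enough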
PDI inh = inhibitors of human protein disulfide isomerase; PDI insulin aggregation turbidity, A650, 90 min; inhibition, % at 10 µM; 350,000 tested, 0.052% active; AID 588391;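 active = mean inhibition across replicates of 30% or more, whatever share of single replicates reach that level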
Target sequence (P07237 whole entry, looked up): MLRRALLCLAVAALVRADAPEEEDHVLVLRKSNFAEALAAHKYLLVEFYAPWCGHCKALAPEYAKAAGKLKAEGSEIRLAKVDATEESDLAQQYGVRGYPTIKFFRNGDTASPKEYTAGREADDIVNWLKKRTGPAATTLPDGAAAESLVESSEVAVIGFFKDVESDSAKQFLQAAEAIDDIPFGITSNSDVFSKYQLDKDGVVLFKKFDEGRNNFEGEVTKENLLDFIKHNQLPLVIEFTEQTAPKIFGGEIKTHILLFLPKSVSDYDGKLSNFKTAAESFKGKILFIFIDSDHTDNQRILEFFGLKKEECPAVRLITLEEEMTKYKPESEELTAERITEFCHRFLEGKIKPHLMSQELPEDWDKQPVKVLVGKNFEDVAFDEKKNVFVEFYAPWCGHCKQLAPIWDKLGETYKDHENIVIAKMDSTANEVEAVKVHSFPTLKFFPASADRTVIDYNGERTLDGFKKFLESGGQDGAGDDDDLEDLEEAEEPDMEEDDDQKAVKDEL
CAL PDZ FP-2 = CAL PDZ (human) peptide binding inhibition; purified CAL PDZ, TMR-peptide fluorescence polarization, 1 h; inhibition, % at 24.9 µM; 300,000 tested, 0.92% active;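 active = mean inhibition of at least 30% with at least half of replicates also reaching 30%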;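 also: 0% = DMSO neutral control and 100% = excess unlabeled competitor peptide PRC23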
* = called active by the depositor; . = not tested or not shown; + = active, no number.

SMILES	CAL PDZ FP-1	RAD54 inh	RAD52 inh	ERp5 inh	PDI inh	CAL PDZ FP-2
O=C(NCCCN1CCCC1=O)c1cc2nc(-c3ccco3)cc(C(F)(F)F)n2n1	0	3	-6	4	-1	58*
C[C@H]1CN([C@@H](C)CO)C(=O)c2cc(-c3ccc(C#N)cc3)cnc2O[C@@H]1CN(C)C(=O)CN(C)C	.	-3	3	9	.	.
CN(C)S(=O)(=O)N1CCN(S(=O)(=O)c2ccccc2)CC1	0	5	.	.	3	59*
C[C@H]1CN([C@@H](C)CO)C(=O)c2cc(C#CCN(C)C)cnc2O[C@@H]1CN(C)C(=O)NC1CCCC1	.	-5	-16	5	.	.
COc1ccc(S(=O)(=O)N2CCOC2CNC(=O)C(=O)NCc2ccncc2)cc1 (centres undefined)	0	-8	-12	-3	-1	+
O=C(Cn1nc(Cc2cccnc2)c2ccccc2c1=O)Nc1cc(F)ccc1F	-1	-3	-22	4	-2	66*
COc1ccc(C#Cc2cnc3c(c2)C(=O)N([C@@H](C)CO)C[C@H](C)[C@H](CN(C)C)O3)cc1	.	-3	25	1	.	.
COc1ccc(N2CCN(C(=O)CN3C(=O)NC4(CCCCCC4)C3=O)CC2)cc1	0	-1	-14	-8	-4	59*
COC(=O)C[C@@H]1CC[C@H]2[C@@H](COc3ccc(NC(=O)c4cnccn4)cc3C(=O)N2C)O1	.	3	-3	1	.	.
COc1ccc2c3c([nH]c2c1)[C@H](CO)N(C(=O)CN(C)C)CC31CN(Cc2ccccc2)C1	.	.	55*	3	.	.
CC(C)(C)S(=O)(=O)c1cnc(N2CCCCC2)nc1N	-1	.	-7	2	-3	50*
CC(C)NC(=O)Nc1ccc2c(c1)C(=O)N([C@H](C)CO)C[C@@H](C)[C@H](CN(C)S(=O)(=O)c1ccc(Cl)cc1)O2	.	56*	5	2	.	.
COc1cc(OC)cc(C(=O)OC(C)C(=O)NC2CCCc3ccccc32)c1 (centres undefined)	0	-6	-1	5	-6	61*
CCc1nn(CC(=O)N(C)C2CCCCC2)c(=O)c2cc3cc(C)ccc3n12	0	-6	0	4	2	104*
O=C(Nc1ccccc1)N1C[C@@H]2N[C@H](C1)C2c1ccc(-c2cccnc2)cc1 (some centres undefined)	.	.	6	-6	.	.
O=C(NC1Cc2ccccc2C1)[C@@H]1[C@@H](CO)[C@@H]2Cn3c(ccc(C4=CCCCC4)c3=O)[C@H]1N2CC1CC1	.	-4	0	-3	.	.
CCOC(=O)Cn1c(=O)oc2cc(S(=O)(=O)N(CCN(C)C)Cc3ccccc3)ccc21	0	-5	.	.	-3	-2
CCN(CC)S(=O)(=O)c1ccc(N2CCc3cc(OC)c(OC)cc3C2)nc1	-1	2	-4	4	5	50*
COc1ccccc1CC(NC(C)=O)C(=O)NC1CCN(C(=O)c2ccc([N+](=O)[O-])cc2)CC1 (centres undefined)	-1	.	-21	-2	-13	2
CC(OC(=O)c1ccc(Cl)c([N+](=O)[O-])c1)C(=O)N1CCN(Cc2ccccc2)CC1 (centres undefined)	0	0	-7	11	-2	147*
N#C[C@H]1[C@H](c2ccccc2-c2ccccc2F)[C@H](CO)N1C(=O)C1CCC1	.	.	-5	-1	.	.
Cc1ccc(S(=O)(=O)N(C)C[C@H]2Oc3cc(C#Cc4ccncc4)ccc3S(=O)(=O)N([C@@H](C)CO)C[C@H]2C)cc1	.	-2	-92	15	.	.
Nc1cc(=O)[nH]c(SCC(=O)N2N=C(c3ccc4ccccc4c3)CC2c2ccccc2)n1 (centres undefined)	0	-19	-3	1	5	32*
O=C(Cn1cc([N+](=O)[O-])cn1)NCc1ccccc1	0	3	-8	0	8	43*
CCOC(=O)Cn1c(=O)oc2cc(S(=O)(=O)N(C)Cc3ccccc3)ccc21	0	-11	-8	2	0	76*
SMILES	CAL PDZ FP-1	RAD54 inh	RAD52 inh	ERp5 inh	PDI inh	CAL PDZ FP-2
CCCN(CCC)Cc1c(C(=O)N/N=C/C(C)=C\c2ccco2)nnn1-c1nonc1N	0	-4	-28	6	8	66*
O=C(C[C@H]1CC[C@@H]2[C@H](COC[C@@H](O)CN2Cc2ccc(C(F)(F)F)cc2)O1)NCCc1ccccc1	.	-2	8	-5	.	.
COc1ccc(Cl)cc1C(=O)NNC(=O)CNC(=O)c1ccc(C)s1	1	-3	-27	7	2	54*
C[C@@H]1CN([C@@H](C)CO)C(=O)Cc2cc(NC(=O)C3CCCCC3)ccc2O[C@H]1CN(C)Cc1ccccc1	.	-11	25	3	.	.
CO[C@H]1CN(C)C(=O)c2cc(NS(=O)(=O)c3ccccc3Cl)ccc2OC[C@H](C)NC[C@H]1C	.	3	4	14	.	.
CN1C(=O)c2cc(NC(=O)C3CCOCC3)ccc2OC[C@@H]2O[C@@H](CC(=O)O)CC[C@H]21	.	-8	4	-1	.	.
Cc1ccc(S(=O)(=O)N2CCOCC2)cc1C(=O)N1CCN(c2ncccn2)CC1	0	6	-8	3	3	51*
C[C@@H]1CCCCO[C@@H](CN(C)Cc2ccncc2)[C@H](C)CN([C@H](C)CO)C(=O)c2cc(NS(=O)(=O)c3cccs3)ccc2O1	.	-1	-3	11	.	.
CC1(C)C2CC=C(/C=N/NC(=O)c3ccc(O)cc3)C1C2 (centres undefined)	-2	.	.	.	21	78*
COc1ccc(OC)c(NC(=O)NNC(=O)CCCOc2ccc(Cl)cc2C)c1	-1	.	-15	4	-9	48*
CCCc1ccc(C(=O)/C=C/N(C)C)cc1	-4	3	-14	2	-10	53*
CCS(=O)(=O)N[C@H]1C=C[C@@H](CC(=O)NCc2ccc(F)cc2)O[C@H]1CO	.	-1	.	-5	.	.
O=C(NCC(=O)N1CCN(Cc2ccccc2)CC1)c1ccc(Br)cc1	-1	1	-10	-14	-4	41*
Cc1ccc(OCC(=O)N2CCN(C(=O)c3cccs3)CC2)cc1	.	-5	.	.	2	46*
C[C@H]1CN([C@@H](C)CO)C(=O)Cc2cc(NC(=O)C3CCCCC3)ccc2O[C@@H]1CN(C)C(=O)Nc1cccc2ccccc12	.	-5	3	4	.	.
CC1CCc2c(sc3nc(CSc4ncn[nH]4)[nH]c(=O)c23)C1 (centres undefined)	-2	.	.	.	1	-2
CCOc1ccc(NC(=O)CN(C)C(=O)c2ccc3nc(CC)c(CC)nc3c2)cc1OCC	0	0	-2	-4	-4	39*
Cc1ccc(S(=O)(=O)N2CC(C)N(C(=O)N3CCOCC3)C2)cc1 (centres undefined)	-2	-3	-3	3	-1	-4
C[C@H](NC(=O)C[C@@H]1CC[C@H](NC(=O)C2CC2)[C@@H](CO)O1)c1ccccc1	.	2	-21	-2	.	.
